Compound activity from PubChem.
WT yeast gro inh: growth inhibition of WT strain, primary screen, mitochondrial fusion inhibitor project, WT and mutant strains, chemical genetic; mitochondrial fusion phenotypic screen; inhibition, % at 10 µM; 190,000 tested, 2.1% active; AID 1362, 2008; in the data active = inhibition above about 58%; tested in S. cerevisiae
PMI act hi M6P: human PMI activators, high substrate, primary screen, biochemical, fluorescence intensity, near-saturating mannose 6-phosphate. activation factor at 20 µM. coupled PMI enzyme assay, resazurin fluorescence, 20 min; stronger effect = higher value; 1 = untreated enzyme, 0 = substrate-free blank. 190,000 tested, 0.34% active;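 active = activation factor of 2 or more at 20 µM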
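assay system = human phosphomannose isomerase with PGI, G6PDH, diaphorase coupling enzymes | quantity = 15 ng/mL PMI | incubation = enzyme reaction with compound 20 min at room temperature | medium = HEPES pH 7.4 buffer with MgCl2 and Tween-20 | compound dosing = one concentration, 20 µM, in 1% DMSO | measured by = Diaphorase-driven resazurin-to-resorufin fluorescence, excitation 544, emission 590 nm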
PMI activator: activators of human PMI, primary screen, biochemical, fluorescence intensity, near-Km mannose 6-phosphate | Mannose-6-phosphate isomerase (Homo sapiens), P34949 | purified human PMI, coupled resazurin fluorescence, 20 min; stronger effect = higher value; 1 = vehicle control, 0 substrate-free wells | activation factor at 20 µM | 190,000 tested, 0.005% active | AID 1214, 2008;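 active = activation factor of 2 or more at 20 µM, relative to plate controls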
Lmaj promast: Leishmania major promastigote growth inhibition, primary screen | Leishmania major promastigotes, resazurin fluorescence viability | inhibition, % at 10 µM | 200,000 tested, 9% active | AID 1063, 2008; in the data active = inhibition above about 50%;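 note: promastigotes grown with compound for 44 hours at 28 °C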
m-calpain inh: inhibitors of pig calpain II, primary screen, biochemical, fluorogenic peptide substrate, 1536-well; purified calpain II, 30 min; inhibition, % at 16 µM; 220,000 tested, 0.37% active; AID 1236, 2008;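 active = inhibition above about 50%, limit read from the data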
Rad51 HR inh: human RAD51 strand exchange inhibitors, primary screen, biochemical, fluorescence; inhibition, % at 10 µM; hRad51 DNA strand exchange, fluorescence dequenching; 200,000 tested, 0.085% active; DNA repair protein RAD51 homolog 1 (Homo sapiens), Q06609;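 active = inhibition above 40% at the single screening dose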;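 note: 0% = DMSO control wells and 100% = blanks with heterologous ssDNA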
Target sequence (Q06609 whole entry, looked up): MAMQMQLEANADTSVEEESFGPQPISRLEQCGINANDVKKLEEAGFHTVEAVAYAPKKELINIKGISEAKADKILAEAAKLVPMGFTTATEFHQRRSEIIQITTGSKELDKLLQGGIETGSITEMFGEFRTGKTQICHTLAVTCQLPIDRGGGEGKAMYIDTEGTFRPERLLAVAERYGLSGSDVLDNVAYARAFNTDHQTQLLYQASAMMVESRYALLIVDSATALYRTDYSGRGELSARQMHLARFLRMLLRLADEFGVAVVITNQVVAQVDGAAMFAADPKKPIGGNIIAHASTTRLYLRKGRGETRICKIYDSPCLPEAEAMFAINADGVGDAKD
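Material: hRad51 filaments on single-stranded DNA; Reagent: Donor/quencher-labelled 47-bp dsDNA substrate; Compound: 10 µM final, single point; Schedule: 37 °C 15-min filament assembly, 30-min compound preincubation, 15-min exchange; Technique: FRET fluorescence, excitation 485 nm, emission 520 nm; Benchmarks: control wells and blank wells on each plate.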
* = called active by the depositor; i = inactive; x = not tested or not shown. The list is not random: actives were taken first. Their share in the collection is about 9.8%.

SMILES	WT yeast gro inh	PMI act hi M6P	PMI activator	Lmaj promast	m-calpain inh	Rad51 HR inh
CCN1C(=O)c2cccc3c(S(=O)(=O)Nc4ccncc4)ccc1c23	1	1	0.9	-3	i	-1
O=C(/C=C/c1ccccc1)N1CCN(c2c(Cl)cccc2[N+](=O)[O-])CC1	48	0.8	0.8	35	30	-12
CCN(c1ccccc1)S(=O)(=O)c1ccc(OC)c(NC(=O)CNC)c1	-10	0.9	0.9	7	-2	4
OCC1(CCc2ccccc2)CCN(Cc2ccccc2Cl)CC1	17	1.1	1.1	57*	15	9
O=C(Cn1nnc(-c2ccccc2NC(=O)c2cccs2)n1)Nc1ccccc1	0	0.9	1	-1	-81	1
CSc1ccc(CNc2ccc(Cl)cc2)cc1	-3	0.9	0.9	100*	37	6
NC(Cc1c[nH]c2ccccc12)C(=O)Nc1ccccc1 (stereo not drawn)	x	x	x	x	x	-6
CS(=O)(=O)c1ccc2nc(NC(=O)c3ccc(NS(=O)(=O)c4cccc([N+](=O)[O-])c4)cc3)sc2c1	x	x	x	x	-20	7
C[C@@H](C(=O)Nc1nc(-c2ccccn2)cs1)N1C(=O)C2CCCCC2C1=O (stereo partly drawn)	55	1	1	100*	7	-9
Cc1ccc(O)c(N=Cc2sc3ccccc3c2Cl)c1	3	0.8	0.9	22	18	x
CCOC(=O)c1c(NC(=O)c2cc(C)on2)c2cc([N+](=O)[O-])ccc2n1C	x	x	x	x	0	-7
Cc1ccccc1OCC(O)CN1CCC(C)CC1 (stereo not drawn)	3	0.9	1	72*	16	-12
CC(c1ccon1)N(C)Cc1cn(Cc2ccccc2)nc1-c1ccc2c(c1)OCO2 (stereo not drawn)	19	0.9	0.9	22	21	13
COc1cccc(CNc2ccc([N+](=O)[O-])c(NCC(=O)O)n2)c1	3	0.7	0.8	-9	89*	-30
O=C(N/N=C1\C2CN3CCN(C2)CC1(c1ccccc1)C3)c1ccc(F)cc1	-12	1.1	1	-4	-13	0
COC(=O)c1ccc(SCC(=O)NC2CCCCC2)c([N+](=O)[O-])c1	-16	1	0.9	-3	30	24
CCCN(CCC)CCCNC(=O)c1cn(CC)c2ccc(S(=O)(=O)N3CCc4ccccc4C3)cc2c1=O	-7	1	1	99*	6	1
CCOc1ccc(C(=O)Nc2nnc(C(C)C)s2)cc1OCC	13	1	1.1	87*	12	2
Cc1cc(C)c2cc(CN(CCCN(C)C)C(=S)NCc3ccccc3)c(=O)[nH]c2c1	8	1	1	100*	-44	1
CCCN1C(=O)/C(=N\OCC(=O)Nc2ccc(C(C)C)cc2)c2ccccc21	3	1	0.8	-6	3	-3
COc1cc(/C=C/C(=O)Nc2nc3ccc(S(=O)(=O)NC(C)C)cc3s2)cc(OC)c1OC	0	1	0.9	22	-67	18
CCCC[C@@H]1CNC(=S)N1CCc1cccc2ccccc12	75*	0.8	0.8	20	18	7
O=C(Nc1ccc(Cc2ccncc2)cc1)c1ccc(S(=O)(=O)N2CCCC2)cc1	1	1.1	1	99*	14	15
Oc1[nH]c(=S)sc1/C=C1\C(c2ccccc2)=Nc2ccccc21	-14	0.9	0.9	83*	17	-69
CCOc1cc(CNCCc2ccc(S(N)(=O)=O)cc2)ccc1OCc1ccccc1	-11	0.9	1	100*	1	-4
Cc1cc(C)nc(N2CCC(C(=O)NCCc3ccc(F)cc3)CC2)n1	69*	1	1.2	-1	-31	x
